ChEMBL document CHEMBL3243960
Active and inactive are the calls of the source. The rule behind the calls is not given here.

How the values were obtained:
[1] = molecular target: T1, Asparagine synthetase [glutamine-hydrolyzing] (Rattus norvegicus) (UniProt P49088); assay: Inhibition of asparagine synthetase isolated from rat bearing Novikoff hepatoma cells using [14C]-L-aspartic acid as substrate at 2 mM incubated 15 mins prior to substrate addition measured after 30 mins
T1 sequence (whole entry): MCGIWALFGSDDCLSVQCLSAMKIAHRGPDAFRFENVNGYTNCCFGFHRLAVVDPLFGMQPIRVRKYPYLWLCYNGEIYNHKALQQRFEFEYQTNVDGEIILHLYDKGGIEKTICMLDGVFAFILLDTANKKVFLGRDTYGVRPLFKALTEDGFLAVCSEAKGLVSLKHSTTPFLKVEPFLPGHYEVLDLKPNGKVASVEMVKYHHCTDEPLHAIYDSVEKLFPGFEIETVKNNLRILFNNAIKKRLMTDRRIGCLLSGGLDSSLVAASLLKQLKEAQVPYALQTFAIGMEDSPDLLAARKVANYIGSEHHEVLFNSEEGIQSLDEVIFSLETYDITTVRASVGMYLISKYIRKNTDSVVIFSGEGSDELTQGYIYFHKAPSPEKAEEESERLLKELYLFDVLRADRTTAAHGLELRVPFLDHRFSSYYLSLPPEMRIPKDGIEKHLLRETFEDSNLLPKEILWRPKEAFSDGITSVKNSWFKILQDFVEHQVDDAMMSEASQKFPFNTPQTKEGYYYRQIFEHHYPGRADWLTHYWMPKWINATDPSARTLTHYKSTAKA
Summary of the method: (§1)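 ASase partially purified from excised rat Novikoff hepatoma (specific activity 0.51 μmol asparagine/mg protein/30 min). Enzyme and inhibitor were preincubated with 100 μmol Tris at pH 8.0 for 15 min at 37 °C. L-glutamine (20.0 μmol), L-aspartic acid (2.0 μmol) and L-aspartic acid-¹⁴C (2×10⁶ dpm) were then added and incubated 30 min at 37 °C. Isolated L-asparagine-¹⁴C was counted by scintillation. Percent inhibition came from duplicates on three separate days with fresh inhibitor solutions.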

[2] = molecular target: T2, Asparagine synthetase [glutamine-hydrolyzing] (Mus musculus) (UniProt Q61024); assay: Inhibition of asparagine synthetase in mouse L5178Y/AR cells at 1 mM; format: cell-based
T2 sequence (whole entry): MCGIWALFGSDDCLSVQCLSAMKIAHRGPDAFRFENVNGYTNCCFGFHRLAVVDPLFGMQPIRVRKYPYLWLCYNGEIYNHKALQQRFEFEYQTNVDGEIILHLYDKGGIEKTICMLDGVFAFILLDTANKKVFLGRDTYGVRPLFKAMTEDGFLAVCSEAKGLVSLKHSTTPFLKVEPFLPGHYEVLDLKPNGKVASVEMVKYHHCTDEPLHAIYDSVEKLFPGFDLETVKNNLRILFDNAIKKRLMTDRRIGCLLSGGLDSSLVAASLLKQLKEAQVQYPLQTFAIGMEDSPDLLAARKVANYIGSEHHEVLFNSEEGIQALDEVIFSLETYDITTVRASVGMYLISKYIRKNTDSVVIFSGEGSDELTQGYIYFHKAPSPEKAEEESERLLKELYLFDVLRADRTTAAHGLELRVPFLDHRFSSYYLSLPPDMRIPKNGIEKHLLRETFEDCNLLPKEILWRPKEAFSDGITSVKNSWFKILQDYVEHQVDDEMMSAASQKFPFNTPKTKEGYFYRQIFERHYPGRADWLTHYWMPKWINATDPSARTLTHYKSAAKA

[3] = molecular target: T3, Asparagine synthetase [glutamine-hydrolyzing] (Homo sapiens) (UniProt P08243); assay: Inhibition of asparagine synthetase in human KB cells at 1 mM; format: cell-based
T3 sequence (whole entry): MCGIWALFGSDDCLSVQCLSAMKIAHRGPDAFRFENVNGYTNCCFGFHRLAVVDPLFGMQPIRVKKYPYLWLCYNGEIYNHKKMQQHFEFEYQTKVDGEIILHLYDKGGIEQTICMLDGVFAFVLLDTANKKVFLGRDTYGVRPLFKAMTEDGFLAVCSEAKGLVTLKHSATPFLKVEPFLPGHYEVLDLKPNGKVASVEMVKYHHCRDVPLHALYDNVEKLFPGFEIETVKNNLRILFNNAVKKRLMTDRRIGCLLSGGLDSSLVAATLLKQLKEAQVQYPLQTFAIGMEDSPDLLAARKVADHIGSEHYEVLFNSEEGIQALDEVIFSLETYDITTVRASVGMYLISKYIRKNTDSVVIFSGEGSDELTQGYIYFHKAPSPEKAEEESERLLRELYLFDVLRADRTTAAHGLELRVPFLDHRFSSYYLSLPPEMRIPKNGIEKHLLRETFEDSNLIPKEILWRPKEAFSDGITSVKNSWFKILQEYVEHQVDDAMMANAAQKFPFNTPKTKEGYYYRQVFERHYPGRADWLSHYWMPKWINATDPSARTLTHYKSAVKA

P388 = assay: Antitumor activity against mouse P388 cells […] in mouse assessed as increase in life span; format: functional
Summary of the method: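 In vivo screen run by the National Cancer Institute Drug Research and Development Program in CDF₁ mice bearing P-388 lymphocytic leukemia, an asparaginase-resistant line. The read-out was increase in life span.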

[4] = molecular target: T2, Asparagine synthetase [glutamine-hydrolyzing] (Mus musculus); assay: Inhibition of asparagine synthetase in mouse L5178Y/AR cells at 10 mM; format: cell-based
[5] = molecular target: T1, Asparagine synthetase [glutamine-hydrolyzing] (Rattus norvegicus); assay: Competitive inhibition of rat asparagine synthetase using L-aspartic acid as substrate incubated 15 mins prior to substrate addition measured after 30 mins by double reciprocal plot analysis
Summary of the method: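 Partially purified rat Novikoff hepatoma ASase was preincubated with inhibitor in Tris at pH 8.0 for 15 min at 37 °C. L-glutamine was then added with L-aspartic acid varied at 0.25, 0.50, 1.0 and 2.0 mM final, plus ¹⁴C-aspartate (2×10⁶ dpm/tube, 206 mCi/mmol), and incubated 30 min at 37 °C. L-asparagine-¹⁴C was measured. Double-reciprocal plots were fitted by least-squares regression.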

[6] = molecular target: T1, Asparagine synthetase [glutamine-hydrolyzing] (Rattus norvegicus); assay: Inhibition of asparagine synthetase isolated from rat bearing Novikoff hepatoma cells using [14C]-L-aspartic acid as substrate at 1 mM incubated 15 mins prior to substrate addition measured after 30 mins; summary of the method: as §1

Row | SMILES | inhibition [1] [%] | inhibition [4] | further results
1 | N[C@@H](CS(=O)(=O)NCCCl)C(=O)O | 0 |  | inhibition [2]: inactive
2 | NC(CC(=O)NO)C(=O)O (racemic) |  |  | inhibition [3]: 36%
3 | N[C@@H](CS(N)(=O)=O)C(=O)O | 25.8 |  | 
4 | CCOC(=O)/C=C/C(=O)NNS(=O)(=O)C[C@H](N)C(=O)O | 37.3 | inactive | Activity (P388): inactive
5 | N[C@@H](CS(=O)(=O)NO)C(=O)O | 96.5 | 81% | inhibition [5]: Active; Activity (P388): inactive; inhibition [6]: 77.6%; inhibition [2]: 23%
6 | N[C@@H](CS(=O)(=O)NNC(=O)c1ccc(S(=O)(=O)F)cc1)C(=O)O | 43.1 | inactive | 
7 | N[C@@H](CS(=O)(=O)NCc1ccc(S(=O)(=O)F)cc1)C(=O)O | 29.5 | inactive | 
8 | N[C@@H](CC(=O)NO)C(=O)O | 15.8 |  | inhibition [5]: inactive
